What is called IC50 is the point on the concentration scale where inhibition reaches its midpoint. What is called MIC is the lowest concentration that inhibits growth of the organism. By inhibition is commonly meant the change of the read-out against control, counted positive when it falls.

Consider one molecule from ChEMBL document CHEMBL4014347, “Targeting Mycolic Acid Transport by Indole-2-carboxamides for the Treatment of Mycobacterium abscessus Infections” (J Med Chem, 2017).

For data set [1], the system named is Mycobacteroides abscessus. Nature of the data set: Effect on de novo mycolic acid biosynthesis in Mycobacterium abscessus CIP104536 smooth variant at 6.2 ug/ml preincubated for 1 hr followed by [14C]acetic acid addition measured after 2 hrs by TLC based autoradiography analysis. The class given is functional. The essentials:
(§1)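 Exponential cultures in 7H9 with OADC exposed to increasing drug concentrations for 1 h at 37 °C with agitation, then labelled with 1 μCi/mL [14C]acetate (56 mCi/mmol) for 2 h; apolar lipids (TMM, TDM) run on TLC in chloroform/methanol/water 40:8:1; MAME and arabinogalactan-bound mycolates in petroleum ether/acetone 95:5; autoradiography.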

The target of data set [2] is T1, Cytochrome P450 2C8 (Homo sapiens, UniProt P10632).
T1 sequence (P10632 whole entry): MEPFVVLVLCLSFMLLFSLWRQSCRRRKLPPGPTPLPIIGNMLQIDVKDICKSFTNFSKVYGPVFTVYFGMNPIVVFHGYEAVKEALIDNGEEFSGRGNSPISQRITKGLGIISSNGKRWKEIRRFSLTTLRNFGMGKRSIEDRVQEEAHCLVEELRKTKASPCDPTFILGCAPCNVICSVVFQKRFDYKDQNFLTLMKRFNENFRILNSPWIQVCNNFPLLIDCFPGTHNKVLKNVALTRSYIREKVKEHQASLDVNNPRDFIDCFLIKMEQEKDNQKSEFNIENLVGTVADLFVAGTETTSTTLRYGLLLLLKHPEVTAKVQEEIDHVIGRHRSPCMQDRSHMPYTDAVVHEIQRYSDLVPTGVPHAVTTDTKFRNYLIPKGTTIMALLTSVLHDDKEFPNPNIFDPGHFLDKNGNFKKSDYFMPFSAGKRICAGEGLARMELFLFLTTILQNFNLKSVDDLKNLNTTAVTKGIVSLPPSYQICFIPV
The data set can be described thus: Inhibition of CYP2C8 in human liver microsomes preincubated for 5 mins followed by NADPH addition measured after 10 mins by LC-MS/MS analysis. It counts as ADME.

Data set [3] concerns Mycobacteroides abscessus. Nature of the data set: Antibacterial activity against non CF patient derived Mycobacterium abscessus subsp. abscessus isolate 2587 smooth variant after 3 to 5 days by two fold serial dilution method. The class given is functional. The essentials: (§2)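 Broth microdilution in cation-adjusted Mueller−Hinton broth per CLSI; inoculum 5 × 10^6 CFU/mL of exponential-phase bacteria; two-fold serial dilutions, solvent-only wells as control; 30 °C for 3−5 days; MIC read visually and confirmed by absorbance at 560 nm; triplicate on three independent occasions.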

Data set [4] is described as follows: Protein binding in mouse plasma at 5 uM after 10 mins by LC-MS/MS analysis. The class given is ADME, cell-free. Particulars: read-out: PPB (converted). The essentials:
(§3)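 Ultracentrifugation method: 5 μM compound in mouse or rat plasma (from DMSO stock), 10 min at 37 °C; total concentration from incubated plasma, unbound from middle-layer supernatant after 200000g for 4.5 h; niflumic acid internal standard, acetonitrile, filtered, LC-MS/MS.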

Data set [5] deals with Mycobacteroides abscessus. The data set can be described thus: Antibacterial activity against Mycobacterium abscessus CIP_OK4-10 harboring MAB_4508 g925c/A309P mutant after 3 to 5 days by two fold serial dilution method. The class given is functional. The essentials: as §2
A short description of data set [6]: Protein binding in rat plasma at 5 uM after 10 mins by LC-MS/MS analysis. Particulars: read-out: PPB (converted). It counts as ADME, cell-free. The method, boiled down:
as §3

The subject of data set [7] is Mycobacteroides abscessus. Nature of the data set: Antibacterial activity against non CF patient derived Mycobacterium abscessus subsp. abscessus isolate CIP104536 smooth variant after 3 to 5 days by two fold serial dilution method. The class given is functional. The method, boiled down:
as §2

Data set [8] concerns Mycobacteroides abscessus. Nature of the data set: Antibacterial activity against CF patient derived Mycobacterium abscessus subsp. massiliense isolate 210 rough variant after 3 to 5 days by two fold serial dilution method. It counts as functional. The method, boiled down:
as §2

The nature of data set [9]: Antibacterial activity against non CF patient derived Mycobacterium abscessus subsp. bolletii isolate 17 smooth variant after 3 to 5 days by two fold serial dilution method. The class given is functional. Particulars: Mycobacteroides abscessus. The essentials: as §2
In data set [10] the test system is Mycobacteroides abscessus. The data set can be described thus: Antibacterial activity against Mycobacterium abscessus CIP104536 smooth variant harboring pMV261 MAB_4508_A309P mutant at 0.5 to 1 ug/ml after 3 days. It counts as functional. The essentials: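 M. abscessus overexpressing wild-type or A309P MAB_4508 from pMV261 plated on 7H10 agar with 10% OADC containing drug; plates incubated at 30 °C for 3 days before growth inspection.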

Data set [11] in a line: Selectivity index, ratio of IC50 for African green monkey Vero cells to MIC=<90 for Mycobacterium tuberculosis. It counts as toxicity. Particulars: read-out: Selectivity Index.
The nature of data set [12]: Selectivity index, ratio of IC50 for African green monkey Vero cells to MIC for Mycobacterium abscessus CIP104536. It counts as toxicity. Particulars: read-out: Selectivity Index.
The target of data set [13] is Cytochrome P450 2C19 (Homo sapiens, UniProt P33261). Nature of the data set: Inhibition of CYP2C19 in human liver microsomes preincubated for 5 mins followed by NADPH addition measured after 40 mins by LC-MS/MS analysis. The class given is ADME. On the technique in general: Liver microsomes are vesicles of endoplasmic reticulum, rich in cytochrome P450 enzymes.
Cytochrome P450 2C19, sequence (P33261 whole entry): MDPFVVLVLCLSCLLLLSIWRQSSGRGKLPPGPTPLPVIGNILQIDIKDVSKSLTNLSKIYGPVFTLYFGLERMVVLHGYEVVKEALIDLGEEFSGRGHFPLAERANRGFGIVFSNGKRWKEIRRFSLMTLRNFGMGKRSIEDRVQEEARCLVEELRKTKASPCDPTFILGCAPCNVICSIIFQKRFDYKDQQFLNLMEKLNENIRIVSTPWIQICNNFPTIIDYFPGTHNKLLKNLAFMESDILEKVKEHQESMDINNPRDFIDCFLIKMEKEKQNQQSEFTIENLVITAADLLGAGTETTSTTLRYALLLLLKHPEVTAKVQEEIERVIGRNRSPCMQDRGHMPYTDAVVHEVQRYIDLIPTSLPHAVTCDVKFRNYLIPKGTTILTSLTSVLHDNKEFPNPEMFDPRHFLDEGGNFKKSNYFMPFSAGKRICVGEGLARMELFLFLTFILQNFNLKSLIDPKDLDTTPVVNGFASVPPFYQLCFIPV
Data set [14] concerns Mycobacteroides abscessus. The data set can be described thus: Antibacterial activity against CF patient derived Mycobacterium abscessus subsp. massiliense isolate 111 smooth variant after 3 to 5 days by two fold serial dilution method. It counts as functional. The method, boiled down:
as §2

Data set [15] concerns Mycobacteroides abscessus. Nature of the data set: Antibacterial activity against CF patient derived Mycobacterium abscessus subsp. abscessus isolate 2648 rough variant after 3 to 5 days by two fold serial dilution method. It counts as functional. The method, boiled down:
as §2

Data set [16] concerns Mycobacteroides abscessus. The data set can be described thus: Antibacterial activity against CF patient derived Mycobacterium abscessus subsp. massiliense isolate 107 smooth variant after 3 to 5 days by two fold serial dilution method. It counts as functional. The method, boiled down: as §2
Data set [17] relates to Mycobacteroides abscessus. Nature of the data set: Antibacterial activity against Mycobacterium abscessus CIP104536 after 3 to 5 days by two fold serial dilution method. The class given is functional. The method, boiled down: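 Broth microdilution per CLSI in cation-adjusted Mueller–Hinton broth; exponential-phase inoculum 5 × 10^6 CFU/mL; two-fold serial dilutions from highest concentration, solvent wells as control; 30 °C for 3−5 days; MIC read visually and confirmed by absorbance at 560 nm; triplicate on three independent occasions.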

Data set [18] relates to Mycobacteroides abscessus. Nature of the data set: Antibacterial activity against CF patient derived Mycobacterium abscessus subsp. abscessus rough variant after 3 to 5 days by two fold serial dilution method. The class given is functional. The essentials:
as §2

For data set [19], the system named is Mycobacteroides abscessus. The data set can be described thus: Antibacterial activity against CF patient derived Mycobacterium abscessus subsp. abscessus isolate 2524 rough variant after 3 to 5 days by two fold serial dilution method. The class given is functional. The method, boiled down: as §2
The subject of data set [20] is Salmonella typhimurium. Nature of the data set: Mutagenicity in Salmonella typhimurium TA98 assessed as increase in revertant colonies at 0.24 to 500 ug/well after 72 hrs by Ames test relative to control. Particulars: salmonella enterica subsp. enterica serovar typhimurium. The class given is toxicity. The essentials: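 Reverse mutation at histidine locus in S. typhimurium TA98 (frameshift) and TA100 (base-pair substitution), with and without S9; 0.24−500 μg/well; 37 ± 2 °C for 72 h, triplicates; DMSO vehicle; sodium azide, 2-nitrofluorene, 2-aminoanthracene positive controls; positive if revertants rise ≥2-fold over negative control dose-dependently.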
(In the Ames test, an excess of revertant colonies over the control signals mutagenicity.)

Data set [21] concerns the target CYP2C19 (Homo sapiens, UniProt P33261). The data set can be described thus: Inhibition of CYP2C19 in human liver microsomes preincubated for 5 mins followed by NADPH addition at 10 uM measured after 40 mins by LC-MS/MS analysis relative to control. The class given is ADME.
The test system of data set [22] is Mycobacteroides abscessus. Nature of the data set: Inhibition of MmpL3 in Mycobacterium abscessus CIP104536 smooth variant assessed as reduction in trehalose dimycolate synthesis up to 6.2 ug/ml preincubated for 1 hr followed by [14C]acetic acid addition measured after 2 hrs by TLC based autoradiography analysis. The method, boiled down: as §1
Data set [23] can be described thus: Antibacterial activity against CF patient derived Mycobacterium abscessus subsp. bolletii isolate 97 smooth variant after 3 to 5 days by two fold serial dilution method. The class given is functional. Particulars: Mycobacteroides abscessus. The method, boiled down: as §2
Data set [24] deals with Mycobacteroides abscessus. The data set can be described thus: Antibacterial activity against CF patient derived Mycobacterium abscessus subsp. abscessus isolate 1298 smooth variant after 3 to 5 days by two fold serial dilution method. It counts as functional. The essentials: as §2

Structures are written as SMILES. ≈ marks a conversion by molar mass, not a printed value. Calls of active or inactive are those of the source. The rule behind the calls is not given here.

CYP2C19, sequence (P33261 whole entry): as above

For the molecule `O=C(NC1CCCCCC1)c1cc2c(Cl)cc(Cl)cc2[nH]1`, the result in data set [1] and in data set [10] was inactive. Also, the IC50 in data set [2] and in [13] was at most 20 µM each time. Moreover, the minimum inhibitory concentration (MIC) in data set [3] turned out to be 0.125 µg/mL (≈ 0.384 µM); in [5], 32 µg/mL (≈ 98.4 µM); in [7], 0.125 µg/mL (≈ 0.384 µM); in data set [8], 0.125 µg/mL (≈ 0.384 µM); in data set [9], 0.125 µg/mL (≈ 0.384 µM); in [14], 0.125 µg/mL (≈ 0.384 µM). The MIC in data set [15] came out at 0.125 µg/mL (≈ 0.384 µM); in data set [16], 0.25 µg/mL (≈ 0.769 µM); in [17] it was 0.125 µg/mL (≈ 0.384 µM); in [18], 0.125 µg/mL (≈ 0.384 µM); in [19], 0.125 µg/mL (≈ 0.384 µM); in [23] it was 0.125 µg/mL (≈ 0.384 µM). In [24], this molecule registered an MIC of 0.125 µg/mL (≈ 0.384 µM). Also, the fraction unbound at 10 min, 5 µM in [4] is 0.011; in data set [6], 0.008. In addition, the selectivity ratio in [11] was in the range of 2050 to 4100; in data set [12], 64 to 128. The “fold change (FC)” value in data set [20] was below 2. Further, the inhibition at 40 min, 10 µM in data set [21] was 4%. For the same molecule, the inhibition entry in data set [22] was “Active”.
